PAD4 FP inh – human PAD4 inhibitors, primary screen, biochemical, fluorescence polarization, 1536-well format | Protein-arginine deiminase type-4 (Homo sapiens), Q9UM07 | recombinant PAD4, RCA probe fluorescence polarization | inhibition, % at 6.36 µM | 330,000 tested, 0.41% active;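 active = percent inhibition above a cutoff equal to the mean of all tested compounds plus 3 SD, cut at about 15% in these data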;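 also: 0% = PAD4 with RCA probe and DMSO and 100% = probe without PAD4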
TDP2 absorb – human TDP2 enzyme inhibitors, primary screen, biochemical, epi absorbance, recombinant enzyme; Tyrosyl-DNA phosphodiesterase 2 (Homo sapiens), O95551; T5PNP hydrolysis, p-nitrophenol absorbance 415 nm; inhibition, % at 12.8 µM; 370,000 tested, 0.34% active; AID 720702, 2013;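 active = inhibition above the mean of all tested compounds plus 3 SD, set per campaign, cut at about 25% in these data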;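 also: 0% = DMSO with enzyme and 100% = buffer with substrate but no TDP2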
Target sequence (O95551 whole entry, looked up): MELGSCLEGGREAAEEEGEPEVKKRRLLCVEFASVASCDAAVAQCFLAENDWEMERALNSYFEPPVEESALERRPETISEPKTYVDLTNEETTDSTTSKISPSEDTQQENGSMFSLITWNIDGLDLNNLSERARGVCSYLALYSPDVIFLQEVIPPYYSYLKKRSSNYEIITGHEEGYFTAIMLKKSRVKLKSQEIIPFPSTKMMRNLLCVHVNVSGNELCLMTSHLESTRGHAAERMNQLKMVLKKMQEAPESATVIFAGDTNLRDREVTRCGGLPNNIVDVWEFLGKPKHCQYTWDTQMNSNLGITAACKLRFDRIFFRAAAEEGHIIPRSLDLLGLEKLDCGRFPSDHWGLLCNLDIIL
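Test system: human TDP2 enzyme; Input: 120 nM TDP2 per well; Buffer or medium: Mg2+-containing Tris-HCl buffer, pH 7.5; Reagent: 5 mM T5PNP; Dosing: 12.8 µM single point, 1% DMSO; Incubation: reaction 2 h, 37 °C; Detection: p-Nitrophenol epi absorbance; Read-out: % inhibition relative to enzyme-containing and enzyme-free wells; Replicates: single well per compound.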
TCR-CD3 inh – inhibitors of human TCR-CD3 interaction, primary screen, biochemical, fluorescence, TAMRA-labeled TCR probe. T-cell receptor (TCR). inhibition, % at 9.4 µM. 360,000 tested, 0.37% active; in the data active = inhibition above about 19%;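 also: recombinant mutant TCR 2C K166C tagged with TAMRA read by polarization; 0% = receptor in buffer alone and 100% = receptor with positive control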
Apaf1 inhib – inhibitors of human Apaf-1 apoptosome, primary screen, biochemical, DEVD-Rh110 fluorescence, uHTS; reconstituted apoptosome caspase-3 activity; inhibition, % at 20 µM; 330,000 tested, 0.71% active; active = inhibition of at least 40% at 20 µM;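 also: plate controls were DMSO wells for no effect and DEVD-CHO caspase inhibitor wells for full effect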
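System: Apoptosome proteins | Medium: Hepes pH 7.5 with detergent and BSA | Also added: Cytochrome c trigger plus (Z-DEVD)2-Rh110 caspase-3 substrate | Incubation: 30 min compound preincubation, 50 min activation, room temperature | Detection: Rhodamine 110 fluorescence at Ex 480/Em 540 nm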
GSTO1 inh – inhibitors of recombinant GSTO1, primary screen, counter-screen for RBBP9 inhibitor project, biochemical, fluorescence polarization | inhibition, % at 5.96 µM | 300,000 tested, 1.1% active | activity-based probe fluorescence polarization | Glutathione S-transferase omega-1 (Homo sapiens), P78417;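 active = inhibition above the campaign mean inhibition plus 3 SD, cut at about 35% in these data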;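 also: 0% = GSTO1-1 with DMSO and 100% = wells lacking GSTO1-1 enzyme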
Target sequence (P78417 whole entry, looked up): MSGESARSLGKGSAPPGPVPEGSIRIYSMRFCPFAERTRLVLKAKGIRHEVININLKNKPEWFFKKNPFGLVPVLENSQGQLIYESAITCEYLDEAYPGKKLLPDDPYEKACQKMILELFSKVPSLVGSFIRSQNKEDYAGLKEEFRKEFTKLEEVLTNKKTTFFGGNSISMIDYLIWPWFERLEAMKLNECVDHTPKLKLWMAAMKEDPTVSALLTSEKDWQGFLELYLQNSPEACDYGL
SIAE primary – human SIAE inhibitors, primary screen, biochemical, fluorescence polarization, FP-Rh probe, 1536-well HTS; SIAE FP-Rh probe binding; inhibition, % at 9.66 µM; 370,000 tested, 0.69% active;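 active = inhibition above a cutoff: mean of compounds within the control limits plus 3 SD of those, cut at about 17% in these data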;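 also: 0% = plate median of compound wells and 100% = probe without SIAE protein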
GSTO1 inh conf – GSTO1 inhibitor hit confirmation, counter-screen for RBBP9 inhibitor project, biochemical, fluorescence polarization, triplicate | inhibition, % at 5.96 µM | shares compounds with GSTO1 inh | AID 2176, 2009 | 2,400 tested, 54% active | recombinant GSTO1, probe fluorescence polarization;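 active = inhibition above the primary screen's cutoff, its mean inhibition plus 3 SD, cut at about 35% in these data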;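 also: loss of polarization as inhibitors block binding of rhodamine sulfonate ester activity probe; 0% = GSTO1 with DMSO and 100% = wells lacking GSTO1 enzyme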
PAD4 FP conf – human PAD4 inhibitors, confirmation, biochemical, fluorescence polarization. AID 488796, 2010. recombinant PAD4, RCA probe fluorescence polarization. 1,200 tested, 28% active. shares compounds with PAD4 FP inh. inhibition, % at 6.36 µM;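 active = mean inhibition across replicates above the hit cutoff set by the earlier primary screen, cut at about 15% in these data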;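 also: inhibitors block active-site labeling by the probe so polarization falls; 0% = PAD4 with probe and DMSO and 100% = probe without PAD4 enzyme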
Apaf-1 inh conf2 – Apaf-1 inhibitors, single-dose retest, confirmation, biochemical, fluorescence, DEVD-Rh110, 20 µM; inhibition, % at 20 µM; 1,800 tested, 25% active; shares compounds with Apaf1 inhib; AID 504614, 2011; reconstituted apoptosome, caspase-3 DEVD-Rh110 fluorescence;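 active = mean inhibition of at least 40% at 20 µM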;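 also: plate controls were DMSO wells for no effect and DEVD-CHO caspase inhibitor control wells for full effect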
Rh110 quench – Rh110 fluorescence interference by putative Apaf-1 inhibitors, confirmation, artefact control for Apaf-1 inhibitor project, biochemical, 20 µM | shares compounds with Apaf1 inhib | quenched caspase reaction | activation (fluorescence interference), % at 20 µM | 1,800 tested, under 10 active | AID 504615, 2011;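 active = signal rise of 40% or more at 20 µM, treated as a fluorescence artifact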
Fluor interf inh – fluorescence interference of Apaf-1 inhibitor hits, dose response, artefact control for Apaf-1 inhibitor project. shares compounds with Apaf1 inhib. fluorescence interference counterscreen, Apaf-1 assay format. IC50, µM. 460 tested, under 10 active. AID 588538, 2011; call rule not given here
TDP2 confirm – human TDP2 enzyme inhibitors, retest, confirmation, biochemical, epi absorbance, recombinant enzyme | inhibition, % at 12.8 µM | shares compounds with TDP2 absorb | AID 743263, 2014 | 1,100 tested, 22% active | absorbance read-out; in the data active = inhibition above about 25%;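 also: 0% = vehicle with enzyme and 100% = no enzyme buffer only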
The depositor's hits bear a star. An excerpt weighted towards active compounds, which were near 2.4% of everything screened.

Results for O=C(O)c1ccc(-n2c(O)c(/C=C3\C=Nc4ccccc43)c(=O)[nH]c2=O)cc1 ?
PAD4 FP inh: 0; TDP2 absorb: 18; TCR-CD3 inh: 7; Apaf1 inhib: -2; GSTO1 inh: -5; SIAE primary: -8

How did COc1ccc(Cn2c(N)c(C(=O)NCc3ccco3)c3nc4ccccc4nc32)cc1 do in these assays?
PAD4 FP inh: -10; TDP2 absorb: 7; TCR-CD3 inh: 1; Apaf1 inhib: 67*; GSTO1 inh: 24; SIAE primary: -6; Apaf-1 inh conf2: 20; Rh110 quench: 9

Results for COC(=O)C(O)(c1c(C)[nH]n(-c2ccccc2)c1=O)C(F)(F)F (stereo unspecified) ?
PAD4 FP inh: 4; TDP2 absorb: 27*; TCR-CD3 inh: -8; Apaf1 inhib: 79*; GSTO1 inh: 50*; SIAE primary: 1; GSTO1 inh conf: 52*; Apaf-1 inh conf2: 52*; Rh110 quench: -7; Fluor interf inh: >100; TDP2 confirm: 44*

How did CCCNC(=O)c1c(N)n(CC2CCCO2)c2nc3ccccc3nc12 (stereo unspecified) do in these assays?
PAD4 FP inh: -19; TDP2 absorb: 16; TCR-CD3 inh: 9; Apaf1 inhib: 93*; GSTO1 inh: 35*; SIAE primary: 3; Apaf-1 inh conf2: 44*; Rh110 quench: 8; Fluor interf inh: >100

How did COc1cc2c(cc1OC)-c1c3c(cc4c1[C@@H](C2)N(C)CC4)OCO3 do in these assays?
PAD4 FP inh: 57*; TDP2 absorb: 56*; TCR-CD3 inh: 3; Apaf1 inhib: 98*; GSTO1 inh: 79*; SIAE primary: 6; GSTO1 inh conf: 70*; PAD4 FP conf: -9; TDP2 confirm: 52*

What do the screens show for `CC(C)OCCCNC(=O)c1c(N)n(CC2CCCO2)c2nc3ccccc3nc12` (stereo unspecified)?
PAD4 FP inh: -4; TDP2 absorb: 82*; TCR-CD3 inh: 1; Apaf1 inhib: 94*; GSTO1 inh: 24; SIAE primary: 0; Apaf-1 inh conf2: 30; Rh110 quench: 17; TDP2 confirm: 7

What do the screens show for `COc1ccccc1/C=N/N=C(/N)N[N+](=O)[O-]`?
PAD4 FP inh: 16*; TDP2 absorb: -6; TCR-CD3 inh: 1; Apaf1 inhib: -21; GSTO1 inh: 1; SIAE primary: -1; PAD4 FP conf: 5

Results for O=c1c2ccccc2nc(-c2cccs2)n1-c1ccccc1 ?
PAD4 FP inh: 0; TDP2 absorb: 3; TCR-CD3 inh: -6; Apaf1 inhib: 14; GSTO1 inh: 1; SIAE primary: 10

What do the screens show for `CCCCCn1c(N)c(C(=O)NCCN2CCOCC2)c2nc3ccccc3nc21`?
PAD4 FP inh: -3; TDP2 absorb: -13; TCR-CD3 inh: 2; Apaf1 inhib: 32; GSTO1 inh: 4; SIAE primary: 0

What do the screens show for `O=C(NC1CCCCC1)Oc1cc2oc(=O)sc2cc1Cl`?
PAD4 FP inh: 2; TDP2 absorb: 29*; TCR-CD3 inh: 3; Apaf1 inhib: 10; GSTO1 inh: 55*; SIAE primary: 3; GSTO1 inh conf: 13; TDP2 confirm: 12

Results for COc1cc2c(cc1OC)-c1c(OC)c(OC)cc3c1C(C2)N(C)CC3 (stereo unspecified) ?
PAD4 FP inh: 47*; TDP2 absorb: 52*; TCR-CD3 inh: -8; Apaf1 inhib: 95*; GSTO1 inh: 70*; SIAE primary: 3; GSTO1 inh conf: 78*; PAD4 FP conf: 26*; TDP2 confirm: 60*

Results for CC(=O)OC1N=C(c2ccc(Cl)cc2)c2cc(Br)ccc2NC1=O (stereo unspecified) ?
PAD4 FP inh: -1; TDP2 absorb: -2; TCR-CD3 inh: 7; Apaf1 inhib: 14; GSTO1 inh: -1; SIAE primary: -1

How did O=S(=O)(c1ccccc1)N1CC1c1ccccc1 (stereo unspecified) do in these assays?
PAD4 FP inh: 4; TDP2 absorb: -6; TCR-CD3 inh: 7; Apaf1 inhib: 1; GSTO1 inh: -2; SIAE primary: -3

What do the screens show for `CCNCC(O)c1cccc(O)c1` (stereo unspecified)?
PAD4 FP inh: -6; TDP2 absorb: -4; TCR-CD3 inh: 1; Apaf1 inhib: 0; GSTO1 inh: 4; SIAE primary: -9

How did CCN1/C(=C\C=C\C2=[N+](CC)c3ccccc3C2(C)C)C(C)(C)c2ccccc21 do in these assays?
PAD4 FP inh: 145*; Apaf1 inhib: 56*; GSTO1 inh: -352; PAD4 FP conf: 101*

Results for O=Cc1cn(CCCOc2ccccc2)c2ccccc12 ?
PAD4 FP inh: 1; TDP2 absorb: 7; TCR-CD3 inh: 8; Apaf1 inhib: 20; GSTO1 inh: -1; SIAE primary: -2

How did COc1cccc(-n2c(O)c(C=NCc3ccc4c(c3)OCO4)c(=O)[nH]c2=O)c1 do in these assays?
PAD4 FP inh: 1; TDP2 absorb: -14; TCR-CD3 inh: 5; Apaf1 inhib: -13; GSTO1 inh: -1; SIAE primary: -8

Results for CN1C(=O)C(=Cc2cccnc2)C(=O)N(C)C1=O ?
PAD4 FP inh: -3; TDP2 absorb: -5; TCR-CD3 inh: -3; Apaf1 inhib: -20; GSTO1 inh: 1; SIAE primary: 3

Results for O=[N+]([O-])c1ccc(N2CCCC2)c2ccncc12 ?
PAD4 FP inh: -15; TDP2 absorb: -5; TCR-CD3 inh: -5; Apaf1 inhib: 34; GSTO1 inh: 10; SIAE primary: 4

Screening data: PubChem, several laboratories
